Source: ChEMBL document CHEMBL1134284, “The biological effects of structural variation at the meta position of the aromatic rings and at the end of the alkenyl chain in the alkenyldiarylmethane series of non-nucleoside reverse transcriptase inhibitors” (J Med Chem, 2001)

Experiments:
CCRF-CEM [1] = assay: Antiviral activity against site directed resistant isolate HIV-1 V179D in CEM cells; assay type: functional, cell-based, Homo sapiens
Method in brief: (§1)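 CEM-SS cells in RPMI 1640 with 10% heat-inactivated FBS were infected with NL4-3 molecular clones carrying site-directed RT mutations. Cytoprotection from virus-induced syncytial killing was read by MTS/phenazine ethosulfate reduction (A490) 6 days after infection. […] Triplicate, variation of mean about 10%.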

CCRF-CEM [2] = assay: Antiviral activity against site directed wild-type enzyme isolate HIV-1 NL4-3WT in CEM cells; assay type: functional, cell-based; conditions: Homo sapiens
Method in brief: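 Wild-type NL4-3 in CEM-SS cells, measured both by MTS cytoprotection 6 days after infection and by p24 ELISA. The IC50 is the mean of the two methods' values.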

CCRF-CEM [3] = assay: Antiviral activity against site directed resistant isolate HIV-1 K103N in CEM cells; assay type: functional, cell-based, Homo sapiens; method in brief: as §1
[4] = Antiviral activity against Ba-L monocyte tropic isolate strain in monocyte; assay type: functional; conditions: Homo sapiens
Method in brief: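 Monocytes isolated from hepatitis- and HIV-seronegative donors by Ficoll-Hypaque gradient, cultured 6 days into macrophages, then infected with Ba-L. Medium RPMI 1640 with 10% FBS, 2 mM glutamine, penicillin/streptomycin. Replication read as p24 antigen by ELISA 6 days postinfection. […] Run in triplicate, with AZT as positive control.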

[5] = Antiviral activity against subtype isolate A strain in PBLs (peripheral blood lymphocytes); assay type: functional, cell-based; conditions: Homo sapiens
Method in brief: (§2)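 PBMCs isolated from hepatitis- and HIV-seronegative donors by Ficoll-Hypaque gradient and stimulated 3 days with phytohemagglutinin/IL-2. Infected with pediatric low-passage clinical isolates or NIAID subtype isolates, in RPMI 1640 with 10% FBS, 2 mM glutamine, penicillin/streptomycin. Replication read as supernatant reverse transcriptase activity. […] Run in triplicate, with AZT as positive control.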

[6] = tested on: Human immunodeficiency virus type 1 (RF/HAT ISOLATE); assay: Inhibitory concentration for cytopathicity of HIV-1RF in CEM-SS cells; assay type: functional, organism-based; conditions: Human immunodeficiency virus 1, RF
Method in brief: (§3)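 CEM-SS cells kept in RPMI 1640 with 10% heat-inactivated FBS, 2 mM glutamine, penicillin/streptomycin. Microtiter assay with cytopathic HIV-1 RF, or mock infection for toxicity. Viability read by MTS/phenazine ethosulfate reduction (absorbance 490 nm) 6 days after infection. […] Triplicate.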

[7] = Antiviral activity against subtype isolate B strain in PBLs (peripheral blood lymphocytes); assay type: functional, cell-based, Homo sapiens; conditions: Homo sapiens; method in brief: as §2
[8] = Antiviral activity against subtype isolate D strain in PBLs (peripheral blood lymphocytes); assay type: functional, cell-based; conditions: Homo sapiens; method in brief: as §2
CCRF-CEM [9] = assay: Antiviral activity against site directed 4X AZT resistant isolate HIV-1 in CEM cells; assay type: functional, cell-based, Homo sapiens; conditions: Homo sapiens, CCRF-CEM
[10] = Antiviral activity against subtype isolate G strain in PBLs (peripheral blood lymphocytes); assay type: functional, cell-based; conditions: Homo sapiens; method in brief: as §2
[11] = Antiviral activity against SLKA virus strain in PBLs (peripheral blood lymphocytes); assay type: functional, cell-based; conditions: Homo sapiens; method in brief: as §2
CCRF-CEM [12] = assay: Antiviral activity against site directed resistant isolate HIV-1 Y188C in CEM cells; assay type: functional, cell-based, Homo sapiens; method in brief: as §1
CCRF-CEM [13] = assay: Antiviral activity against site directed 4X AZT resistant isolate HIV-1 L100I in CEM cells; assay type: functional, cell-based, Homo sapiens
Method in brief: (§4)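 CEM-SS cells infected with low-cytopathicity site-directed RT-mutant NL4-3 clones (A98G, L74V, 4XAZT = D67N/K70R/T215Y/K219Q, 4XAZT/L100I). Replication was quantified by p24 ELISA rather than cytoprotection. […] Triplicate, variation of mean about 10%.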

CCRF-CEM [14] = assay: Antiviral activity against site directed resistant isolates in HIV-1 A98G CEM cells; assay type: functional, cell-based, Homo sapiens; method in brief: as §4
CCRF-CEM [15] = assay: Antiviral activity against site directed resistant isolate HIV-1 L74V in CEM cells; assay type: functional, cell-based, Homo sapiens; method in brief: as §4
[16] = Ratio of CC50/EC50 was determined; conditions: read-out: TI
Method in brief: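 HIV-1 RF–infected CEM-SS cells (RPMI 1640, 10% heat-inactivated FBS, 2 mM glutamine, penicillin/streptomycin), plus mock-infected CEM-SS in parallel. Cell killing and viability were read by MTS/phenazine ethosulfate reduction at 490 nm 6 days after infection. […] Index = CC50 ÷ EC50. Triplicate tests.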

[17] = Antiviral activity against subtype isolate C strain in PBLs (peripheral blood lymphocytes); assay type: functional, cell-based; conditions: Homo sapiens; method in brief: as §2
CEM-SS = assay: Concentration required for cytotoxicity against mock infected CEM-SS cells; assay type: functional; conditions: Homo sapiens; method in brief: as §3
CCRF-CEM [18] = assay: Antiviral activity against site directed resistant isolate HIV-1 V106A in CEM cells; assay type: functional, cell-based, Homo sapiens; method in brief: as §1
[19] = Antiviral activity against subtype isolate F strain in PBLs (peripheral blood lymphocytes); assay type: functional, cell-based, Homo sapiens; conditions: Homo sapiens; method in brief: as §2
[20] = Antiviral activity against TEKI virus strain in PBLs (peripheral blood lymphocytes); assay type: functional, cell-based; conditions: Homo sapiens; method in brief: as §2
[21] = Antiviral activity against subtype isolate E strain in PBLs (peripheral blood lymphocytes); assay type: functional, cell-based; conditions: Homo sapiens
[22] = Antiviral activity against multi drug resistant MDR 769 strain in PBLs (peripheral blood lymphocytes); assay type: functional, cell-based; conditions: Homo sapiens
Method in brief: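 PBMC from hepatitis- and HIV-seronegative donors isolated by Ficoll-Hypaque gradient and stimulated 3 days with phytohemagglutinin/IL-2 before infection. Medium RPMI 1640 with 10% FBS, 2 mM glutamine, penicillin/streptomycin. Replication read as supernatant reverse transcriptase activity. […] Run in triplicate, SD within triplicate under 10%; AZT positive control.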

[23] = Antiviral activity against ROJO virus strain in PBLs (peripheral blood lymphocytes); assay type: functional, cell-based; conditions: Homo sapiens; method in brief: as §2
[24] = biological target: Human immunodeficiency virus type 1 reverse transcriptase (Human immunodeficiency virus 1, UniProt Q72547); assay: Inhibitory activity against HIV-1 Reverse Transcriptase with rCdG as the template primer
Method in brief: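 Cell-free assay with purified recombinant HIV-1 RT (p66/p51 dimer). Activity measured as [32P]GTP incorporation into the poly(rC)/oligo(dG) homopolymer template/primer. IC50 is reported as inhibition of enzyme activity.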

[25] = Antiviral activity against subtype isolate O strain in PBLs (peripheral blood lymphocytes); assay type: functional, cell-based, Homo sapiens; conditions: Homo sapiens; method in brief: as §2
CCRF-CEM [26] = assay: Antiviral activity against site directed resistant isolate HIV-1 L100I in CEM cells; assay type: functional, cell-based, Homo sapiens; method in brief: as §1
CCRF-CEM [27] = assay: Antiviral activity against site directed resistant isolate HIV-1 Y181C in CEM cells; assay type: functional, cell-based, Homo sapiens; method in brief: as §1
CCRF-CEM [28] = assay: Antiviral activity against site directed resistant isolate HIV-1 K101E in CEM cells; assay type: functional, cell-based, Homo sapiens

CCOC(=O)CCCC=C(c1cc(Br)c(OC)c(C(=O)OC)c1)c1cc(Br)c(OC)c(C(=O)OC)c1
IC50 (CCRF-CEM [1]): 2500 nM | IC50 (CCRF-CEM [2]): 440 nM | IC50 (CCRF-CEM [3]): 460 nM | IC50 [4]: 4400 nM | IC50 [5]: 200 nM | EC50 [6]: 7 nM | IC50 [7]: 4900 nM | IC50 [8]: 30 nM | IC50 (CCRF-CEM [9]): 70 nM | IC50 [10]: 400 nM | IC50 [11]: 1100 nM | IC50 (CCRF-CEM [12]): 1800 nM | IC50 (CCRF-CEM [13]): 370 nM | IC50 (CCRF-CEM [14]): 15 nM | IC50 (CCRF-CEM [15]): 352 nM | selectivity ratio [16]: 2360 | IC50 [17]: 150 nM | CC50 (CEM-SS): 16500 nM | IC50 (CCRF-CEM [18]): 7020 nM | IC50 [19]: 760 nM | IC50 [20]: 1000 nM | IC50 [21]: 100 nM | IC50 [22]: 6300 nM | IC50 [23]: 200 nM | IC50 [24]: 359 nM | IC50 [25]: 21000 nM | IC50 (CCRF-CEM [26]): 15 nM | IC50 (CCRF-CEM [27]): 4400 nM | IC50 (CCRF-CEM [28]): 957 nM
